From PubChem
KLK7 zymogen act: proKLK7 zymogen activators, primary screen, biochemical, fluorescence intensity; purified proKLK7, EDANS-DABCYL substrate fluorescence; 100% is mature enzyme control, 0% vehicle; Kallikrein-7 (Homo sapiens), P49862; hit rate 0.9% among 370,000; activation, % at 7 µM; AID 652039, 2013;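 active = activation above the mean of all tested compounds plus 3 SD, computed per campaign excluding outliers beyond control limits, cut at about 13% in these data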
CRFBP-R2 agonist: agonists of CRF-BP/CRF-R2 complex, primary screen, cell-based, HEK293, calcium dye fluorescence, uHTS. CRF-binding protein / CRF receptor 2 complex (human). calcium dye fluorescence (FLIPR); percent of saturating CRF peptide response. activation, % at 13.2 µM. hit rate 0.46% among 350,000;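 active = activation of at least 50%, plus an integration ratio under a set limit after plate pattern correction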;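 note: plate controls were neutral control wells without compound for no effect and CRF at EC100 for full effect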
Tn6 DDE FP: inhibitors of Tn6 peptide binding to fibrin DD(E), primary screen, biochemical, fluorescence polarization, human fibrin, Tn6 probe | Fibrin DD(E) TRITC-Tn6 fluorescence polarization displacement | Fibrinogen beta chain (Homo sapiens), P02675 | hit rate 0.21% among 370,000 | inhibition, % at 8.3 µM;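 active = inhibition above a per-campaign cutoff: mean of compounds within control limits plus 3 SD, cut at about 15% in these data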;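 note: 0% = median of all compound wells on the plate and 100% = blocking peptide control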
Target sequence (P02675 whole entry, looked up): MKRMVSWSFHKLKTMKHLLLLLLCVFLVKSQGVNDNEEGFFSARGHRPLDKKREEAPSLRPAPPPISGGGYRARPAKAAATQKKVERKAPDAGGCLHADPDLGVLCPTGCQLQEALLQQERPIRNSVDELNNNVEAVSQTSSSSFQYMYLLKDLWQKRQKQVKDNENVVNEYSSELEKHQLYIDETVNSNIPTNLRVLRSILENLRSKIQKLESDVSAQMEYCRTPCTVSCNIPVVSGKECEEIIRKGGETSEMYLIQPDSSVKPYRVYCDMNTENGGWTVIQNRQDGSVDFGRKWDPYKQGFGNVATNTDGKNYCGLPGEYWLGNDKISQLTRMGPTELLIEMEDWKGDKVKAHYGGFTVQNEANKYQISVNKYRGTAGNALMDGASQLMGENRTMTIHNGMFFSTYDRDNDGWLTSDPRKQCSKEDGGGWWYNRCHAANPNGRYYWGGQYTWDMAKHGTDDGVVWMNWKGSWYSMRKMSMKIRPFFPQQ
Tn7 DDE FP: inhibitors of Tn7 peptide binding to fibrin DD(E), primary screen, biochemical, fluorescence polarization, human fibrin, Tn7 probe; AID 720508, 2013; FP displacement of FITC-Tn7 peptide from fibrin DD(E); 0% = median of compound wells per plate; hit rate 0.13% among 370,000; inhibition, % at 8.3 µM; Fibrinogen beta chain (Homo sapiens), P02675;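 active = inhibition above the mean of compounds falling within the control limits plus 3 SD of them, cut at about 14% in these data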;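 note: 0% = plate median of compound wells and 100% = 10 µM Aha-Tn7 peptide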
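Also added: labelled Tn7 tracer, 0.1 µM; Assay system: human fibrin DD(E) protein; Amount: 2 µM fibrin DD(E); Schedule: 10 min compound pre-incubation, 3 h probe incubation at room temperature; Repeats: one replicate per compound; Read-out basis: percent inhibition; Measured by: fluorescence polarization of the labelled Tn7 tracer.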
CRFR2-BP antag: antagonists of CRF-BP/CRF-R2 complex, primary screen, cell-based, HEK293, calcium dye fluorescence, uHTS. hit rate 0.59% among 350,000. AID 588475, 2011. inhibition, % at 11.8 µM. CRF-induced calcium fluorescence;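 active = inhibition of the ligand-induced calcium signal above about 50% at the single tested concentration, limit read from the data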
CendR NRP1 mod: modulators of CendR peptide binding to NRP-1, primary screen, biochemical, fluorescence polarization, uHTS; Neuropilin-1 (Homo sapiens), O14786; FAM-RPARPAR peptide binding to NRP-1; inhibition, % at 25 µM; hit rate 0.85% among 360,000; AID 602438, 2012;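 active = inhibition or corrected inhibition above about 18%, plus a signal ratio from 0.5 to 1.5, limit read from the data, passing the limit was not always enough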
An asterisk follows results filed as active; · = not tested or not shown; ! = repeats disagree. Only some compounds are listed: those with a hit (about 2.9% of all), similar ones and a draw of the others.

SMILES	KLK7 zymogen act	CRFBP-R2 agonist	Tn6 DDE FP	Tn7 DDE FP	CRFR2-BP antag	CendR NRP1 mod
CC(C)CCNC(=O)C1CCN(c2cncnc2)CC1	-0.8	·	8.2	11.6	·	·
CC(C)Cn1c(N)c(C(=O)NCC2CCCO2)c2nc3ccccc3nc21 (stereo not drawn)	-27.6	1.6	-4.2	-3.8	-25.9	-9.3
COc1ccc(C2C(C(=O)c3cccs3)=C(O)C(=O)N2c2cccc(C)n2)cc1 (stereo not drawn)	0.1	-0.1	-3.3	-4.6	5.1	12.7
O=C(CCCn1c(=O)c2cccn2c2cccnc21)NCc1cccc(Br)c1	0.3	0.6	0.1	-4.2	-5.6	1.5
COC(=O)C1CN(C2CCCC2)CCS(=O)(=O)N1Cc1ccc(F)cc1 (stereo not drawn)	-0.1	·	0.1	-8.3	·	·
COC(=O)c1ccc(CNC(=O)COC(=O)C23CC4CC(CC(C4)C2)C3)cc1	-0.3	-1.3	2.2	-6.0	9.7	-6.5
Clc1ccccc1N=Nc1ccccn1	0.1	63.2*	13.5	9.9	-42.8	41.2*
COc1ccc(-c2noc(C3CCCN(C(=O)NC4CCC(C)CC4)C3)n2)cc1 (stereo not drawn)	0.6	·	0.3	8.8	·	·
COC(=O)C1=C(C)N(Cc2ccccc2C(F)(F)F)C(=NCc2ccc3c(c2)OCO3)NC1c1ccccc1C(F)(F)F (stereo not drawn)	0.2	·	-5.7	-3.8	·	·
O=C1CC(c2ccc(Cl)cc2)CC(O)=C1C=NCCO (stereo not drawn)	-0.1	-0.2	3.1	-4.1	-7.9	16.2*
CCN1CCN(S(=O)(=O)c2ccc(Cl)c(C(=O)NC3CCCC3)c2)CC1	0.4	-0.7	-4.2	0.2	-5.2	8.2
CCOc1ccc(OCCSc2nc(N)cc(=O)[nH]2)cc1	0.0	2.3	-6.0	-0.6	58.6*	3.0
Nc1ccn(CC(=O)NCCNc2ccc([N+](=O)[O-])cn2)c(=O)n1	0.9	2.8	1.2	8.0	-13.9	27.7*
Cc1cc(C)cc(NC2=NCC(=O)N2Cc2ccccc2)c1	0.5	-0.2	4.4	0.6	30.9	35.1*
C=CCC[C@@H](Cc1ccc(F)cc1)C(=O)OC[C@H](Cc1c[nH]c2ccccc12)NC(=O)[C@@H](CC=C)CC(=O)NCCO	1.3	58.1*	0.5	-1.1	-27.0	6.3
Cc1cccc(C(=O)NC(=S)N2CCN(C(=S)NC(=O)c3cccc(C)c3)CC2)c1	0.1	-0.7	1.0	2.7	50.2*	7.1
COc1ccc(Br)cc1CNC(=O)CCc1nc(-c2ccc(C)cc2)no1	0.2	2.1	2.3	-3.9	6.5	22.8*
COc1ccc(-c2cc(C(F)F)n3ncc(C(=O)N4CCN5CCCC5C4)c3n2)cc1 (stereo not drawn)	23.8*	-0.3	8.4	-0.7	21.2	-16.3
COCc1cc(=O)[nH]c(/N=C(\N)Nc2ccc(C)cc2C)n1	-0.4	-0.7	-10.8	-3.8	-9.0	27.0*
O=C(NCCCC1CCCC1)C1CCC(=O)N(Cc2cccc(F)c2)C1 (stereo not drawn)	0.3	-1.7	-2.4	8.6	11.7	8.4
Cc1nnc(SCC(=O)N(C)Cc2ccccc2)[nH]c1=O	-0.1	-0.2	2.6	3.4	88.0*	5.3
CCOc1cc(C2Nc3ccccc3C(=O)N2c2ccccc2OC)ccc1O (stereo not drawn)	9.3	-0.3	8.3	4.7	-4.4	3.5
COc1ccccc1-n1c(SCC(N)=O)nnc1-c1ccc(S(=O)(=O)N2CCCCC2)cc1	-0.1	62.3*	-6.6	0.5	-88.5	-0.1
CC(=O)OCC(=O)N1CCN(C(=O)C(=O)c2cccc(C(F)(F)F)c2)CC1	0.7	·	3.9	4.6	·	·
COC(=O)[C@]12C[C@H](CC(=O)NCCc3ccccc3OC)C(=O)N(CCC3=CCCCC3)C1=C[C@H](C(C)C)O[C@@H]2C1CC1	1.2	·	0.4	-3.0	·	·
